Laboratory results as given in ChEMBL document CHEMBL3994589, “Total Synthesis and in Vitro Anti-Tumor-Promoting Activities of Racemic Acetophenone Monomers from Acronychia trifoliolata” (J Nat Prod, 2016).

Tests used:
human gammaherpesvirus 4 [1] = assay: Inhibition of TPA-induced EBV-early antigen activation in human Raji cells assessed as reduction in EBV-EA positive cells at 500 molar ratio per TPA after 48 hrs by indirect immunofluorescence method relative to TPA; values are per cent of control
human gammaherpesvirus 4 [2] = assay: Inhibition of TPA-induced EBV-early antigen activation in human Raji cells assessed as reduction in EBV-EA positive cells at 10 molar ratio per TPA after 48 hrs by indirect immunofluorescence method relative to TPA; values are per cent of control
[3] = Cytotoxicity against human Raji cells assessed as cell viability at 1000 molar ratio per TPA after 48 hrs by trypan blue staining based method; conditions: read-out: Activity
In short: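 Raji cells exposed to test compounds at 1000 mol ratio to TPA (TPA 32 pmol/mL) in the EBV-EA activation assay; viability of treated cells scored by trypan blue staining and reported as percentage.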

human gammaherpesvirus 4 [4] = assay: Inhibition of TPA-induced EBV-early antigen activation in human Raji cells assessed as reduction in EBV-EA positive cells at 100 molar ratio per TPA after 48 hrs by indirect immunofluorescence method relative to TPA; values are per cent of control
[5] = Inhibition of TPA-induced EBV-early antigen activation in human Raji cells after 48 hrs by indirect immunofluorescence method; format: cell-based, human gammaherpesvirus 4
In short: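 EBV-EA activation induced in Raji cells by 32 pmol/mL TPA, with compounds tested over molar ratios relative to TPA. IC50 is the compound concentration inhibiting 50% of the positive control activated with 32 nM TPA.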

human gammaherpesvirus 4 [6] = assay: Inhibition of TPA-induced EBV-early antigen activation in human Raji cells assessed as reduction in EBV-EA positive cells at 1000 molar ratio per TPA after 48 hrs by indirect immunofluorescence method relative to TPA; values are per cent of control

IC50 [5]	SMILES	level, % of control (human gammaherpesvirus 4 [1])	level, % of control (human gammaherpesvirus 4 [2])	viability at 48 h, 1000 molar ratio per TPA [3]	level, % of control (human gammaherpesvirus 4 [4])	level, % of control (human gammaherpesvirus 4 [6])
15 µM	COc1c(CC=C(C)C)c2c(c(OC(C)=O)c1C(C)=O)CC(C(C)(C)O)O2 (stereo not given)	43.8%	100%	60%	71%	7%
9.6 µM	COc1c2c(c(CC=C(C)C)c(OC(C)=O)c1C(C)=O)OC(C(C)(C)O)C2 (stereo not given)	33.9%	97.8%	60%	78.6%	5.3%
8.1 µM	COc1c(CCC(C)C)c2c(c(O)c1C(C)=O)CC(O)C(C)(C)O2 (stereo not given)	36.6%	97.8%	60%	78.8%	0%
7.7 µM	COc1c2c(c(CC=C(C)C)c(O)c1C(C)=O)OC(C(C)(C)O)C2 (racemic)	30.6%	93.3%	60%	74.3%	0%
8.4 µM	COc1c(CC=C(C)C)c(O)c2c(c1C(C)=O)OC(C)(C)C(O)C2 (racemic)	27.1%	96.6%	60%	68.2%	1.5%
7.3 µM	COc1c2c(c(CC=C(C)C)c(O)c1C(C)=O)OC(C)(C)C(O)C2 (racemic)	26.5%	92.4%	60%	65.5%	0%
9.3 µM	COc1c2c(c(CCC(C)C)c(O)c1C(C)=O)OC(C)(C)C(O)C2 (racemic)	31.5%	97.7%	60%	76%	4.9%
15.7 µM	COc1c2c(cc(O)c1C(C)=O)OC(O)C2 (racemic)	53.3%	100%	60%	77.9%	10.8%
8.9 µM	COc1c(CC=C(C)C)c2c(c(O)c1C(C)=O)CC(O)C(C)(C)O2 (racemic)	29.1%	96.9%	60%	72.5%	3%
8 µM	COc1c(CC=C(C)C)c2c(c(O)c1C(C)=O)CC(C(C)(C)O)O2 (racemic)	32%	94.9%	60%	75.5%	0%
12.1 µM	COc1cc(/C=C/C(=O)CC(=O)/C=C/c2ccc(O)c(OC)c2)ccc1O [CURCUMIN]	21.1%	100%		80.1%	0%
